Results as given in ChEMBL document CHEMBL1914423, “New imidazo[2,1-b]thiazole derivatives: synthesis, in vitro anticancer evaluation, and in silico studies” (Eur J Med Chem, 2011).

Key:
MDA-MB-231 = test: Anticancer activity against human MDA-MB-231 cells assessed as cell growth at 10^-5 M after 48 hrs by SRB assay; format: functional; conditions: MDA-MB-231, 48 h, read-out: Activity
Summary of the method: (§1)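 NCI-60 single-dose screen at one concentration. Cells grown in RPMI 1640 with 5% FBS and 2 mM L-glutamine, plated at 5000–40,000 cells/well, and pre-incubated 24 h at 37 °C in 5% CO2 before DMSO-dissolved drug was added. Cells fixed with TCA, SRB-stained, absorbance read at 515 nm. Percent growth calculated against time-zero and untreated control plates.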

ACHN = test: Anticancer activity against human ACHN cells assessed as cell growth at 10^-5 M after 48 hrs by SRB assay; format: functional; conditions: read-out: Activity; summary of the method: as §1
HCT-116 = test: Anticancer activity against human HCT116 cells assessed as cell growth at 10^-5 M after 48 hrs by SRB assay; format: functional; conditions: HCT-116, 48 h, read-out: Activity; summary of the method: as §1
HCC 2998 = test: Anticancer activity against human HCC2998 cells assessed as cell growth at 10^-5 M after 48 hrs by SRB assay; format: functional; conditions: HCC 2998, 48 h, read-out: Activity; summary of the method: as §1
MOLT-4 = test: Anticancer activity against human MOLT4 cells assessed as cell growth at 10^-5 M after 48 hrs by SRB assay; format: functional; conditions: MOLT-4, 48 h, read-out: Activity
SK-MEL-2 = test: Anticancer activity against human SK-MEL-2 cells assessed as cell growth at 10^-5 M after 48 hrs by SRB assay; format: functional; conditions: SK-MEL-2, 48 h, read-out: Activity
OVCAR-3 = test: Anticancer activity against human OVCAR3 cells assessed as cell growth at 10^-5 M after 48 hrs by SRB assay; format: functional; conditions: OVCAR-3, 48 h, read-out: Activity
[1] = Antiproliferative activity against human A375P cells after 48 hrs by MTT assay; format: functional, cell-based
Summary of the method: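 A375P cells in DMEM with 10% FBS at 37 °C, 5% CO2. Seeded at 5×10³ cells/well, held 24 h, then treated with 12-point 3-fold serial dilutions for 48 h. Viability by MTT reduction. IC50 values are means of triplicate experiments.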

NCI-H322M = test: Anticancer activity against human NCI-H322M cells assessed as cell growth at 10^-5 M after 48 hrs by SRB assay; format: functional; conditions: read-out: Activity
SN12C = test: Anticancer activity against human SN12C cells assessed as cell growth at 10^-5 M after 48 hrs by SRB assay; format: functional; conditions: read-out: Activity
RXF 393 = test: Anticancer activity against human RXF393 cells assessed as cell growth at 10^-5 M after 48 hrs by SRB assay; format: functional; conditions: RXF 393, 48 h, read-out: Activity
SF-539 = test: Anticancer activity against human SF539 cells assessed as cell growth at 10^-5 M after 48 hrs by SRB assay; format: functional; conditions: SF-539, 48 h, read-out: Activity
UACC-62 = test: Anticancer activity against human UACC62 cells assessed as cell growth at 10^-5 M after 48 hrs by SRB assay; format: functional; conditions: UACC-62, 48 h, read-out: Activity
Summary of the method: (§2)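 NCI-60 single-dose screen: cells in RPMI 1640 with 5% FBS and 2 mM L-glutamine, plated at 5000–40,000 cells/well by doubling time, and preincubated 24 h at 37 °C. Compound given at one concentration from DMSO stock. Cells TCA-fixed and SRB-stained, absorbance at 515 nm. Percent growth relative to time-zero and untreated controls; inhibition % = 100 − growth %.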

RPMI-8226 = test: Anticancer activity against human RPMI8226 cells assessed as cell growth at 10^-5 M after 48 hrs by SRB assay; format: functional; conditions: RPMI-8226, 48 h, read-out: Activity
HT-29 = test: Anticancer activity against human HT-29 cells assessed as cell growth at 10^-5 M after 48 hrs by SRB assay; format: functional; conditions: HT-29, 48 h, read-out: Activity; summary of the method: as §1
SK-MEL-28 = test: Anticancer activity against human SK-MEL-28 cells assessed as cell growth at 10^-5 M after 48 hrs by SRB assay; format: functional; conditions: SK-MEL-28, 48 h, read-out: Activity
M14 = test: Anticancer activity against human M14 cells assessed as cell growth at 10^-5 M after 48 hrs by SRB assay; format: functional; conditions: M14, 48 h, read-out: Activity; summary of the method: as §1
IGROV-1 = test: Anticancer activity against human IGROV1 cells assessed as cell growth at 10^-5 M after 48 hrs by SRB assay; format: functional; conditions: IGROV-1, 48 h, read-out: Activity; summary of the method: as §1
NCI-H522 = test: Anticancer activity against human NCI-H522 cells assessed as cell growth at 10^-5 M after 48 hrs by SRB assay; format: functional; conditions: NCI-H522, 48 h, read-out: Activity
T47D = test: Anticancer activity against human T47D cells assessed as cell growth at 10^-5 M after 48 hrs by SRB assay; format: functional; conditions: read-out: Activity; summary of the method: as §2
HL-60(TB) = test: Anticancer activity against human HL-60(TB) cells assessed as cell growth at 10^-5 M after 48 hrs by SRB assay; format: functional; conditions: HL-60, 48 h, read-out: Activity
Summary of the method: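 NCI-60 single-dose screen. Cells in RPMI 1640 with 5% FBS and 2 mM L-glutamine were plated at 5000–40,000 cells/well and preincubated 24 h at 37 °C before one compound concentration. Time-zero plates were TCA-fixed at drug addition. For suspension cells, settled cells were fixed with cold TCA, then SRB-stained and read at 515 nm. Percent growth was calculated from time-zero, control and treated absorbances.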

OVCAR-4 = test: Anticancer activity against human OVCAR4 cells assessed as cell growth at 10^-5 M after 48 hrs by SRB assay; format: functional; conditions: OVCAR-4, 48 h, read-out: Activity
UACC-257 = test: Anticancer activity against human UACC257 cells assessed as cell growth at 10^-5 M after 48 hrs by SRB assay; format: functional; conditions: UACC-257, 48 h, read-out: Activity; summary of the method: as §2
Malme-3M = test: Anticancer activity against human MALME-3M cells assessed as cell growth at 10^-5 M after 48 hrs by SRB assay; format: functional; conditions: read-out: Activity; summary of the method: as §1
SW-620 = test: Anticancer activity against human SW620 cells assessed as cell growth at 10^-5 M after 48 hrs by SRB assay; format: functional; conditions: SW-620, 48 h, read-out: Activity; summary of the method: as §2
CAKI-1 = test: Anticancer activity against human Caki1 cells assessed as cell growth at 10^-5 M after 48 hrs by SRB assay; format: functional; conditions: CAKI-1, 48 h, read-out: Activity; summary of the method: as §1
BT-549 = test: Anticancer activity against human BT549 cells assessed as cell growth at 10^-5 M after 48 hrs by SRB assay; format: functional; conditions: BT-549, 48 h, read-out: Activity; summary of the method: as §1
UO-31 = test: Anticancer activity against human UO31 cells assessed as cell growth at 10^-5 M after 48 hrs by SRB assay; format: functional; conditions: UO-31, 48 h, read-out: Activity; summary of the method: as §2
MDA-MB-435 = test: Anticancer activity against human MDA-MB-435 cells assessed as cell growth at 10^-5 M after 48 hrs by SRB assay; format: functional; conditions: MDA-MB-435, 48 h, read-out: Activity

Compound	growth at 10 µM (MDA-MB-231)	growth at 10 µM (ACHN)	growth at 10 µM (HCT-116)	growth at 10 µM (HCC 2998)	growth at 10 µM (MOLT-4)	growth at 10 µM (SK-MEL-2)	growth at 10 µM (OVCAR-3)	IC50 [1]	growth at 10 µM (NCI-H322M)	growth at 10 µM (SN12C)	growth at 10 µM (RXF 393)	growth at 10 µM (SF-539)	growth at 10 µM (UACC-62)	growth at 10 µM (RPMI-8226)	growth at 10 µM (HT-29)	growth at 10 µM (SK-MEL-28)	growth at 10 µM (M14)	growth at 10 µM (IGROV-1)	growth at 10 µM (NCI-H522)	growth at 10 µM (T47D)	further results
COc1cccc(-c2nc3sccn3c2-c2ccnc(NCCNC(=O)c3ccccc3O)n2)c1	89.4%	62%	69.7%	113%	59.1%	80.7%	75%	7.5 µM	95.6%	86%	78.9%	98%	36.8%	26%	96.4%	77.1%	46.9%	60.9%	61.7%	60.1%	growth at 10 µM (HL-60(TB)): 99.5%; growth at 10 µM (OVCAR-4): 116%; growth at 10 µM (UACC-257): 78.7%; growth at 10 µM (Malme-3M): 57.5%; growth at 10 µM (SW-620): 119%; growth at 10 µM (CAKI-1): 68.8%; growth at 10 µM (BT-549): 81.6%; growth at 10 µM (UO-31): 48.6%; growth at 10 µM (MDA-MB-435): 54.3%
O=C(NCCNc1nccc(-c2c(-c3cccc(O)c3)nc3sccn23)n1)Nc1cccc(C(F)(F)F)c1	37.7%	85.1%	56.8%	23%	59.8%	54.4%	76.7%	4.2 µM	76.8%	70.7%	26.2%	98.5%	29.4%	-4.81%	38.9%	48.8%	-21.7%	65.6%	-5.9%	63.8%	growth at 10 µM (HL-60(TB)): 36.4%; growth at 10 µM (OVCAR-4): 110%; growth at 10 µM (UACC-257): 25.3%; growth at 10 µM (Malme-3M): 23.6%; growth at 10 µM (SW-620): 30.3%; growth at 10 µM (CAKI-1): 90.3%; growth at 10 µM (BT-549): 41.1%; growth at 10 µM (UO-31): 75.2%; growth at 10 µM (MDA-MB-435): -3.01%
COc1cccc(-c2nc3sccn3c2-c2ccnc(NCCNC(=O)Nc3cccc(C(F)(F)F)c3)n2)c1	43.6%	46.2%	44.6%	40.8%	36.7%	61.9%	66.3%	5.3 µM	81.3%	68.8%	6.3%	77.9%	50.5%	20.4%	44.1%	78.4%	39.2%	50.9%	47.7%	42.9%	growth at 10 µM (HL-60(TB)): 62.8%; growth at 10 µM (OVCAR-4): 91.1%; growth at 10 µM (UACC-257): 69.5%; growth at 10 µM (Malme-3M): 85.1%; growth at 10 µM (SW-620): 88.9%; growth at 10 µM (CAKI-1): 40%; growth at 10 µM (BT-549): 71.9%; growth at 10 µM (UO-31): 39.7%; growth at 10 µM (MDA-MB-435): 21.5%
COc1cccc(-c2nc3sccn3c2-c2ccnc(NCCNC(=O)c3cc(C(F)(F)F)cc(C(F)(F)F)c3)n2)c1	82.9%	88.2%	69.1%	90.2%	67.6%	81.8%	90.9%	> 10 µM	95.5%	90.8%	51.2%	88.3%	70.3%	50%	69.8%	97.6%	79.3%	81.5%	78.4%	77%	growth at 10 µM (HL-60(TB)): 131%; growth at 10 µM (OVCAR-4): 103%; growth at 10 µM (UACC-257): 99.6%; growth at 10 µM (Malme-3M): 94.1%; growth at 10 µM (SW-620): 119%; growth at 10 µM (CAKI-1): 85.9%; growth at 10 µM (BT-549): 86.2%; growth at 10 µM (UO-31): 61.2%; growth at 10 µM (MDA-MB-435): 83.9%
